In ChEMBL document CHEMBL1275285, “Synthesis, antimicrobial and anti-inflammatory activities of novel 5-(1-adamantyl)-1,3,4-thiadiazole derivatives” (2010):
Converted amounts (≈) assume the structure as drawn. The source made the active and inactive calls. No cut-off for these calls is given here.

Legend:
Type in all cases: functional
Staphylococcus aureus [1] = test: Antimicrobial activity against Staphylococcus aureus IFO 3060 at 200 ug/8 mm disk after 24 hrs by agar disk diffusion method
Outline: (§1)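 Agar disc diffusion on Mueller-Hinton agar: 8 mm filter paper discs moistened with compound in DMSO (200 per disc) placed on plates pre-inoculated with each organism; incubated at 37 °C; growth inhibition zone diameter read after 24 h for bacteria, 48 h for C. albicans.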

Bacillus subtilis [2] = test: Antimicrobial activity against Bacillus subtilis IFO 3007 at 200 ug/8 mm disk after 24 hrs by agar disk diffusion method; outline: as §1
Micrococcus luteus [3] = test: Antimicrobial activity against Micrococcus luteus IFO 3232 at 200 ug/8 mm disk after 24 hrs by agar disk diffusion method; outline: as §1
Escherichia coli [4] = test: Antimicrobial activity against Escherichia coli IFO 3301 at 200 ug/8 mm disk after 24 hrs by agar disk diffusion method; outline: as §1
Pseudomonas aeruginosa [5] = test: Antimicrobial activity against Pseudomonas aeruginosa IFO 3448 at 200 ug/8 mm disk after 24 hrs by agar disk diffusion method; outline: as §1
Candida albicans [6] = test: Antimicrobial activity against Candida albicans IFO 0583 at 200 ug/8 mm disk after 48 hrs by agar disk diffusion method; outline: as §1
Rattus norvegicus [7] = test: Antiinflammatory activity in Sprague-Dawley rat assessed as inhibition of carrageenan-induced paw edema at 20 mg/kg, ip administered 1 hrs before carrageenan challenge relative to untreated control; conditions: route intraperitoneal
Rattus norvegicus [8] = test: Antiinflammatory activity in Sprague-Dawley rat assessed as inhibition of carrageenan-induced paw edema at 40 mg/kg, ip administered 1 hrs before carrageenan challenge relative to untreated control; conditions: route intraperitoneal
Candida albicans [9] = test: Antimicrobial activity against Candida albicans IFO 0583 at 100 ug/8 mm disk after 48 hrs by agar disk diffusion method
Outline: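 Reference antifungal applied at 100 per 8 mm disc on Mueller-Hinton agar pre-inoculated with C. albicans; 37 °C incubation; inhibition zone diameter measured at 48 h.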

Candida albicans [10] = test: Antimicrobial activity against Candida albicans IFO 0583 after 48 hrs; conditions: IFO 0583, 48 h
Outline: (§2)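 MIC by two-fold serial dilution in wells, inoculated with microbial suspensions at 10^6 CFU/mL. Incubation was at 36 °C for 24 h (bacteria) or 48 h (C. albicans). MIC was the lowest concentration fully inhibiting visible growth, read by unaided eye.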

Staphylococcus aureus [11] = test: Antimicrobial activity against Staphylococcus aureus IFO 3060 at 100 ug/8 mm disk after 24 hrs by agar disk diffusion method
Outline: (§3)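 Agar disc diffusion on Mueller-Hinton agar. Sterile 8 mm filter-paper discs were moistened with the agent dissolved in DMSO and placed on plates already inoculated with the organism. Plates were incubated at 37 °C, and growth-inhibition zone diameters were measured after 24 h.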

Bacillus subtilis [12] = test: Antimicrobial activity against Bacillus subtilis IFO 3007 at 100 ug/8 mm disk after 24 hrs by agar disk diffusion method; outline: as §3
Micrococcus luteus [13] = test: Antimicrobial activity against Micrococcus luteus IFO 3232 at 100 ug/8 mm disk after 24 hrs by agar disk diffusion method; outline: as §3
Escherichia coli [14] = test: Antimicrobial activity against Escherichia coli IFO 3301 at 100 ug/8 mm disk after 24 hrs by agar disk diffusion method; outline: as §3
Pseudomonas aeruginosa [15] = test: Antimicrobial activity against Pseudomonas aeruginosa IFO 3448 at 100 ug/8 mm disk after 24 hrs by agar disk diffusion method; outline: as §3
Bacillus subtilis [16] = test: Antimicrobial activity against Bacillus subtilis IFO 3007 after 24 hrs
Outline: (§4)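 MIC by two-fold serial dilution in wells inoculated with 10^6 CFU/mL of each organism; incubated at 36 °C for 24 h (bacteria); MIC taken as lowest concentration giving no visible growth by unaided eye.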

Micrococcus luteus [17] = test: Antimicrobial activity against Micrococcus luteus IFO 3232 after 24 hrs; outline: as §2
Pseudomonas aeruginosa [18] = test: Antimicrobial activity against Pseudomonas aeruginosa IFO 3448 after 24 hrs; outline: as §4
Rattus norvegicus [19] = test: Antiinflammatory activity in Sprague-Dawley rat assessed as inhibition of carrageenan-induced paw edema at 5 mg/kg, ip administered 1 hrs before carrageenan challenge relative to untreated control; conditions: route intraperitoneal
Staphylococcus aureus [20] = test: Antimicrobial activity against Staphylococcus aureus IFO 3060 after 24 hrs; outline: as §2
Escherichia coli [21] = test: Antimicrobial activity against Escherichia coli IFO 3301 after 24 hrs; conditions: IFO 3301, 24 h; outline: as §4

## S=c1sc(C23CC4CC(CC(C4)C2)C3)nn1Cc1ccccc1
Staphylococcus aureus [1]
  growth inhibition (GI): inactive
Bacillus subtilis [2]
  growth inhibition (GI): inactive
Micrococcus luteus [3]
  growth inhibition (GI): inactive
Escherichia coli [4]
  growth inhibition (GI): inactive
Pseudomonas aeruginosa [5]
  growth inhibition (GI): inactive
Candida albicans [6]
  growth inhibition (GI): inactive
Rattus norvegicus [7]
  inhibition in vivo at 20 mg/kg: 1.12%
Rattus norvegicus [8]
  inhibition in vivo at 40 mg/kg: 0.92%

## O=c1[nH]nc(C23CC4CC(CC(C4)C2)C3)s1
Staphylococcus aureus [1]
  growth inhibition (GI): inactive
Bacillus subtilis [2]
  growth inhibition (GI): inactive
Micrococcus luteus [3]
  growth inhibition (GI): inactive
Escherichia coli [4]
  growth inhibition (GI): inactive
Pseudomonas aeruginosa [5]
  growth inhibition (GI): inactive
Candida albicans [6]
  growth inhibition (GI): inactive

## Clc1ccccc1C(c1ccccc1)(c1ccccc1)n1ccnc1 [CLOTRIMAZOLE]
Candida albicans [9]
  GI: 21 mm
Candida albicans [10]
  MIC: 2 µg/mL (≈ 5.8 µM)

## CC1(C)S[C@@H]2[C@H](NC(=O)[C@H](N)c3ccccc3)C(=O)N2[C@H]1C(=O)O [AMPICILLIN]
Staphylococcus aureus [11]
  GI: 23 mm
Bacillus subtilis [12]
  GI: 21 mm
Micrococcus luteus [13]
  GI: 19 mm
Escherichia coli [14]
  GI: 17 mm
Pseudomonas aeruginosa [15]
  GI: 17 mm
Bacillus subtilis [16]; IFO 3007, 24 h
  MIC: 0.5 µg/mL (≈ 1.43 µM)
Micrococcus luteus [17]; IFO 3232, 24 h
  MIC: 2 µg/mL (≈ 5.72 µM)
Pseudomonas aeruginosa [18]; IFO 3448, 24 h
  MIC: 2 µg/mL (≈ 5.72 µM)

## CN1CCN(Cn2nc(C34CC5CC(CC(C5)C3)C4)sc2=S)CC1
Staphylococcus aureus [1]
  GI: 13 mm
Bacillus subtilis [2]
  GI: 14 mm
Micrococcus luteus [3]
  GI: 14 mm
Escherichia coli [4]
  growth inhibition (GI): inactive
Pseudomonas aeruginosa [5]
  growth inhibition (GI): inactive
Candida albicans [6]
  growth inhibition (GI): inactive

## Fc1ccc(Cn2nc(C34CC5CC(CC(C5)C3)C4)sc2=S)cc1
Staphylococcus aureus [1]
  growth inhibition (GI): inactive
Bacillus subtilis [2]
  growth inhibition (GI): inactive
Micrococcus luteus [3]
  growth inhibition (GI): inactive
Escherichia coli [4]
  growth inhibition (GI): inactive
Pseudomonas aeruginosa [5]
  growth inhibition (GI): inactive
Candida albicans [6]
  GI: 14 mm

## COc1ccc2c(c1)c(CC(=O)O)c(C)n2C(=O)c1ccc(Cl)cc1 [INDOMETHACIN]
Rattus norvegicus [19]
  inhibition in vivo at 5 mg/kg: 52.8%

## Fc1ccc(NC(=S)Nc2nnc(C34CC5CC(CC(C5)C3)C4)s2)cc1
Staphylococcus aureus [1]
  GI: 14 mm
Bacillus subtilis [2]
  GI: 19 mm
Micrococcus luteus [3]
  GI: 11 mm
Escherichia coli [4]
  growth inhibition (GI): inactive
Pseudomonas aeruginosa [5]
  growth inhibition (GI): inactive
Candida albicans [6]
  growth inhibition (GI): inactive
Bacillus subtilis [16]; IFO 3007, 24 h
  MIC: 4 µg/mL (≈ 10.3 µM)

## CC(C(=O)O)n1nc(C23CC4CC(CC(C4)C2)C3)sc1=S (racemic)
Staphylococcus aureus [1]
  GI: 18 mm
Bacillus subtilis [2]
  GI: 20 mm
Micrococcus luteus [3]
  GI: 13 mm
Escherichia coli [4]
  growth inhibition (GI): inactive
Pseudomonas aeruginosa [5]
  growth inhibition (GI): inactive
Candida albicans [6]
  growth inhibition (GI): inactive
Bacillus subtilis [16]; IFO 3007, 24 h
  MIC: 4 µg/mL (≈ 12.3 µM)
Rattus norvegicus [7]
  inhibition in vivo at 20 mg/kg: 50.6%
Rattus norvegicus [8]
  inhibition in vivo at 40 mg/kg: 65.2%

## S=c1sc(C23CC4CC(CC(C4)C2)C3)nn1CN1CCN(c2ccccc2)CC1
Staphylococcus aureus [1]
  growth inhibition (GI): inactive
Bacillus subtilis [2]
  GI: 14 mm
Micrococcus luteus [3]
  growth inhibition (GI): inactive
Escherichia coli [4]
  growth inhibition (GI): inactive
Pseudomonas aeruginosa [5]
  growth inhibition (GI): inactive
Candida albicans [6]
  growth inhibition (GI): inactive

## O=[N+]([O-])c1ccc(Cn2nc(C34CC5CC(CC(C5)C3)C4)sc2=S)cc1
Staphylococcus aureus [1]
  growth inhibition (GI): inactive
Bacillus subtilis [2]
  growth inhibition (GI): inactive
Micrococcus luteus [3]
  growth inhibition (GI): inactive
Escherichia coli [4]
  growth inhibition (GI): inactive
Pseudomonas aeruginosa [5]
  growth inhibition (GI): inactive
Candida albicans [6]
  growth inhibition (GI): inactive

## GENTAMICIN
Staphylococcus aureus [11]
  GI: 26 mM
Bacillus subtilis [12]
  GI: 25 mM
Micrococcus luteus [13]
  GI: 18 mM
Escherichia coli [14]
  GI: 20 mM
Pseudomonas aeruginosa [15]
  GI: 19 mM
Staphylococcus aureus [20]
  MIC: 2 µg/mL
Bacillus subtilis [16]
  MIC: 2 µg/mL
Micrococcus luteus [17]
  MIC: 2 µg/mL
Pseudomonas aeruginosa [18]
  MIC: 1 µg/mL

## O=C(O)Cn1nc(C23CC4CC(CC(C4)C2)C3)sc1=S
Staphylococcus aureus [1]
  GI: 18 mm
Bacillus subtilis [2]
  GI: 22 mm
Micrococcus luteus [3]
  GI: 16 mm
Escherichia coli [4]
  growth inhibition (GI): inactive
Pseudomonas aeruginosa [5]
  growth inhibition (GI): inactive
Candida albicans [6]
  GI: 17 mm
Bacillus subtilis [16]; IFO 3007, 24 h
  MIC: 2 µg/mL (≈ 6.44 µM)
Rattus norvegicus [7]
  inhibition in vivo at 20 mg/kg: 29.5%
Rattus norvegicus [8]
  inhibition in vivo at 40 mg/kg: 32.7%

## CCN1CCN(Cn2nc(C34CC5CC(CC(C5)C3)C4)sc2=S)CC1
Staphylococcus aureus [1]
  GI: 12 mm
Bacillus subtilis [2]
  GI: 13 mm
Micrococcus luteus [3]
  growth inhibition (GI): inactive
Escherichia coli [4]
  growth inhibition (GI): inactive
Pseudomonas aeruginosa [5]
  growth inhibition (GI): inactive
Candida albicans [6]
  growth inhibition (GI): inactive
Rattus norvegicus [7]
  inhibition in vivo at 20 mg/kg: 11.3%
Rattus norvegicus [8]
  inhibition in vivo at 40 mg/kg: 10.6%

## S=C(Nc1ccccc1)Nc1nnc(C23CC4CC(CC(C4)C2)C3)s1
Staphylococcus aureus [1]
  GI: 13 mm
Bacillus subtilis [2]
  GI: 14 mm
Micrococcus luteus [3]
  GI: 15 mm
Escherichia coli [4]
  growth inhibition (GI): inactive
Pseudomonas aeruginosa [5]
  growth inhibition (GI): inactive
Candida albicans [6]
  growth inhibition (GI): inactive

## S=c1sc(C23CC4CC(CC(C4)C2)C3)nn1Cc1ccc(Cl)cc1
Staphylococcus aureus [1]
  growth inhibition (GI): inactive
Bacillus subtilis [2]
  growth inhibition (GI): inactive
Micrococcus luteus [3]
  growth inhibition (GI): inactive
Escherichia coli [4]
  growth inhibition (GI): inactive
Pseudomonas aeruginosa [5]
  growth inhibition (GI): inactive
Candida albicans [6]
  growth inhibition (GI): inactive

## S=c1[nH]nc(C23CC4CC(CC(C4)C2)C3)s1
Staphylococcus aureus [1]
  GI: 13 mm
Bacillus subtilis [2]
  GI: 13 mm
Micrococcus luteus [3]
  growth inhibition (GI): inactive
Escherichia coli [4]
  GI: 27 mm
Pseudomonas aeruginosa [5]
  GI: 20 mm
Candida albicans [6]
  growth inhibition (GI): inactive
Escherichia coli [21]
  MIC: 0.5 µg/mL (≈ 1.98 µM)
Pseudomonas aeruginosa [18]; IFO 3448, 24 h
  MIC: 2 µg/mL (≈ 7.92 µM)

## S=C(Nc1ccc(Cl)cc1)Nc1nnc(C23CC4CC(CC(C4)C2)C3)s1
Staphylococcus aureus [1]
  GI: 15 mm
Bacillus subtilis [2]
  GI: 20 mm
Micrococcus luteus [3]
  GI: 12 mm
Escherichia coli [4]
  growth inhibition (GI): inactive
Pseudomonas aeruginosa [5]
  growth inhibition (GI): inactive
Candida albicans [6]
  growth inhibition (GI): inactive
Bacillus subtilis [16]; IFO 3007, 24 h
  MIC: 2 µg/mL (≈ 4.94 µM)

## O=C(O)CCn1nc(C23CC4CC(CC(C4)C2)C3)sc1=S
Staphylococcus aureus [1]
  GI: 11 mm
Bacillus subtilis [2]
  GI: 13 mm
Micrococcus luteus [3]
  growth inhibition (GI): inactive
Escherichia coli [4]
  growth inhibition (GI): inactive
Pseudomonas aeruginosa [5]
  growth inhibition (GI): inactive
Candida albicans [6]
  GI: 11 mm
Rattus norvegicus [7]
  inhibition in vivo at 20 mg/kg: 7.47%
Rattus norvegicus [8]
  inhibition in vivo at 40 mg/kg: 36.8%
